Key:
[1] = target: T1, Sigma non-opioid intracellular receptor 1 (Rattus norvegicus, UniProt Q9R0C9); test: Binding affinity for sigma receptor was evaluated by the inhibitory effect on [3H]DTG to rat whole brain membranes; type: cell membranes
Outline: (§1)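 Bound ligand collected by filtration onto PEI-soaked filters and counted by scintillation; nonspecific binding defined with haloperidol. IC50 by nonlinear least-squares fit; mean ± SE of three experiments, or a single experiment where no SE is given.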

[2] = species on record: Mus musculus; test: Effect on the sleeping time of mice before halothane load (control group); type: functional
Outline: (§2)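 Groups of 10 mice received compound orally 1 h before testing, at 100 mg/kg unless another dose is noted. Vehicle was 0.5% gum arabic in 0.9% saline, and controls received vehicle alone. Mice were exposed to 4% halothane in air at 2 L/min. Sleeping time ran from loss to recovery of righting reflex (mean ± SE s), expressed as % of control. Two-tailed t-test was used.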

[3] = system: Mus musculus; test: Effect on the sleeping time of mice anesthetized with halothane (treated group); type: functional; outline: as §2
[4] = target: T1, Sigma non-opioid intracellular receptor 1; test: Binding affinity for sigma receptor was evaluated by the inhibitory effect on [3H]DTG to rat whole brain membranes.; type: functional, cell membranes; outline: as §1
[5] = species on record: Mus musculus; test: Effect on recovery time for coma induced in mice by cerebral concussion (control group); type: functional
Outline: (§3)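 Groups of 10 mice received compound orally 1 h before head concussion, at 100 mg/kg unless another dose is noted. Vehicle was 0.5% gum arabic in saline, and controls received vehicle alone. The read-out was time to reappearance of the righting reflex (mean ± SE s), expressed as % of control. Two-tailed t-test was used.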

[6] = species on record: Mus musculus; test: Effect on recovery time for coma induced in mice by cerebral concussion (treated group); type: functional; outline: as §3
[7] = system: Mus musculus; test: Effect on the sleeping time of mice anesthetized with halothane (treated group) (p <0.01); type: functional; outline: as §2

T1 sequence (Q9R0C9 whole entry): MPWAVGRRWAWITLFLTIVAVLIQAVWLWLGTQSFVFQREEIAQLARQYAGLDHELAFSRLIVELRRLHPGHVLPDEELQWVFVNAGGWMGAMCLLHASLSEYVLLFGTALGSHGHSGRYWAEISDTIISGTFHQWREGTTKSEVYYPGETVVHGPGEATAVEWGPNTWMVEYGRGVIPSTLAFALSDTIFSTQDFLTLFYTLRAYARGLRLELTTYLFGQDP

Row | Structure (SMILES) | IC50 [1] [nM] | Sleeping time [2] [s] | Sleeping time [3] [s] | IC50 [4] [nM] | RRT [5] [s] | RRT [6] [s] | Sleeping time [7] [s]
1 | Br.O=C1CCc2c(Cl)cccc2N1CCCN1CCN(c2cccc(O)c2)CC1 | 240 | 564 | 529 | – | – | – | –
2 | COc1cccc2c1CCC(=O)N2CCCCN1CCN(c2cccc(Cl)c2)CC1 | – | 478 | 549 | – | – | – | –
3 | COc1cccc2c1CCC(=O)N2CCCN1CCN(c2cccc(C)c2)CC1 | – | 353 | 426 | – | – | – | –
4 | COc1cccc2c1CCC(=O)N2CCCN1CCN(c2cccc(F)c2)CC1 | – | 465 | 600 | – | – | – | –
5 | COc1cccc2c1CCC(=O)N2CCCN1CCN(c2ccc(Cl)cc2)CC1 | – | 465 | 496 | 460 | – | – | –
6 | COc1cccc2c1CCC(=O)N2CCCN1CCN(c2ccccc2Cl)CC1 | 260 | 465 | 675 | – | – | – | –
7 | Cc1cccc(N2CCN(CCCOc3ccc4ccc(O)nc4c3)CC2)c1C | – | 311 | <956 | – | – | – | –
8 | COc1cccc2c1CCC(=O)N2CCCN1CCN(c2cccc(O)c2)CC1 | – | 483 | 400 | 810 | – | – | –
9 | COc1cccc2c1CCC(=O)N2CCCN1CCN(c2cccc(N)c2)CC1 | – | 553 | <1380 | – | – | – | –
10 | COc1cccc2c1ccc(=O)n2CCCN1CCN(c2cccc(C(F)(F)F)c2)CC1 | 820 | – | – | – | 128 | <65 | –
11 | Nc1cccc(N2CCN(CCCN3C(=O)CCc4c(Cl)cccc43)CC2)c1 | 710 | 504 | 646 | – | – | – | –
12 | CCOc1cccc2c1CCC(=O)N2CCCN1CCN(c2cccc(Cl)c2)CC1 | 870 | 353 | <238 | – | 113 | <31 | –
13 | COc1cccc2c1ccc(=O)n2CCCN1CCN(c2cccc(Br)c2)CC1 | – | – | – | – | 122 | <70 | –
14 | CN1C(=O)CN=C(c2ccccc2)c2cc(Cl)ccc21 [DIAZEPAM] | – | 245 | <709 | – | – | – | –
15 | COc1cccc(N2CCN(CCCN3C(=O)CCc4c(Cl)cccc43)CC2)c1 | 130 | 548 | <277 | – | 132 | <36 | –
16 | CC(=O)Nc1cccc(N2CCN(CCCN3C(=O)CCc4c(Cl)cccc43)CC2)c1 | 670 | 565 | – | – | – | – | <778
17 | COc1cccc(N2CCN(CCCN3C(=O)CCc4c(OC)cccc43)CC2)c1 | – | 478 | 579 | – | – | – | –
18 | COc1cccc2c1CCC(=O)N2CCCN1CCN(c2cccc(Br)c2)CC1 | 420 | 498 | <267 | – | 136 | <61 | –
19 | COc1ccc2c(c1)N(CCCN1CCN(c3cccc(Cl)c3)CC1)C(=O)CC2 | – | 566 | <1280 | – | – | – | –
20 | CCCOc1cccc(N2CCN(CCCN3C(=O)CCc4c(Cl)cccc43)CC2)c1 | 370 | 465 | 393 | – | – | – | –
21 | O=C1CCc2c(O)cccc2N1CCCN1CCN(c2cccc(Cl)c2)CC1 | – | 585 | 516 | – | – | – | –
22 | O=C1CCc2c(Cl)cccc2N1CCCN1CCN(c2cccc(Cl)c2)CC1 | – | 548 | 677 | – | – | – | –
